# Data taken from ChEMBL document CHEMBL5360668, “Discovery of Potent Allosteric DRP1 Inhibitors by Disrupting Protein-Protein Interaction with MiD49” (ACS Med Chem Lett, 2023).
# pIC50: −log10 of the molar value. Active and inactive are the calls of the source. The calls are words filed in the database; no cut-off is given here.
# Tests used:
# [1] = Negative allosteric modulator activity at human N-terminal His-tagged DRP1-human C-terminal GST-tagged MiD49 protein protein interaction expressed in Escherichia coli BL21 (DE3) incubated for 90 mins by AlphaLISA assay
# Outline: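 AlphaLISA proximity assay. Glutathione donor and nickel chelate acceptor beads added, then 60 min at room temperature protected from light before signal read. Hits run as 11-point dose–response with TruHits counter-screen.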
# [2] = Solubility of compound in PBS at pH 7.5; format: physicochemical
# A549 [3] = experiment: Inhibition of CCCP-induced mitochondrial fragmentation in human A549 cells preincubated for 1 hr followed by CCCP stimulation for 3 hrs by Alexa Fluor 488/568 and Hoechst staining based high-content imaging analysis; format: functional, cell-based; conditions: time 4.0 hrs
# Outline: (§1)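 A549 cells exposed to compound 1 h at 37 °C, then co-treated with CCCP (5 μM) a further 3 h at 37 °C. Cells fixed in paraformaldehyde and stained with anti-TOM20 primary and goat anti-mouse secondary. Mitochondrial morphology scored by high-content imaging with a supervised machine-learning classifier trained on control siRNA (normal), OPA1 siRNA (fragmented) and DRP1 siRNA (hypertubular) images.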
# A549 [4] = experiment: Inhibition of CCCP-induced mitochondrial fragmentation in human A549 cells at 0.37 to 3.3 uM preincubated for 1 hr followed by CCCP stimulation for 3 hrs by Alexa Fluor 488/568 and Hoechst staining based high-content imaging analysis; format: functional, cell-based; conditions: dose 0.37-3.3 µM, time 4.0 hrs; outline: as §1
# A549 [5] = experiment: Inhibition of CCCP-induced mitochondrial morphology change in human A549 cells at 10 uM preincubated for 1 hr followed by CCCP stimulation for 3 hrs by Alexa Fluor 488/Hoechst 33342 staining based high-content imaging analysis; format: functional, cell-based; conditions: time 4.0 hrs; outline: as §1
Structure (SMILES),pIC50 [1],also measured
CC(C)C(=O)Nc1ccc2nc(-c3ccccc3)cc(-n3ccnc3)c2c1,4.66,
CCNc1cc(-c2ccccc2)nc2ccc(NC(=O)C(C)C)cc12,5.37,
CC(C)C(=O)Nc1ccc2nc(-c3ccccc3)cc(N3CCOCC3)c2c1,4.66,
CC(C)C(=O)Nc1ccc2nc(-c3ccccc3)cc(N3CCCC3=O)c2c1,< 4.00,
CC(C)C(=O)Nc1ccc2nc(-c3ccccc3)cc(N3CCCCC3)c2c1,4.89,
CCOc1cc(-c2ccccc2)nc2ccc(NC(=O)C(C)C)cc12,5.44,
CC(C)C(=O)Nc1ccc2nc(-c3ccccc3)cc(N(C)C)c2c1,4.96,
CC(C)C(=O)Nc1ccc2nc(-c3ccccc3)cc(-n3cccn3)c2c1,4.92,

# The next molecules have a higher pIC50 [1] than those just listed; values first:
pIC50 [1],Structure (SMILES),also measured
6.24,CC1CN(c2cc(-c3ccccc3)nc3ccc(NC(=O)C(C)C)cc23)C1,
6.35,CC(C)C(=O)Nc1ccc2nc(-c3ccccc3)cc(N3CCCC3)c2c1,
6.54,O=C(Nc1ccc2nc(-c3ccccc3)cc(N3CC(O)C3)c2c1)C1COC1,
6.54,CC(C)C(=O)Nc1ccc2nc(-c3ccccc3)cc(N3CC(F)C3)c2c1,
6.85,COc1ccc(-c2cc(N3CCC3)c3cc(NC(=O)C4COC4)ccc3n2)cc1,
6.92,CC(C)C(=O)Nc1ccc2nc(-c3ccccc3)cc(N3CCC3)c2c1,
7.00,O=C(Nc1ccc2nc(-c3ccccc3)cc(N3CCC3)c2c1)C1COC1,solubility [2]: 281 µM; inhibition (A549 [3]): Dose-Dependent Effect; inhibition (A549 [4]): Active; inhibition (A549 [5]): Active
7.30,Cc1ccc(-c2cc(N3CCC3)c3cc(NC(=O)C(C)C)ccc3n2)cc1,solubility [2]: 11 µM
